Blank lines part the entries; values can stand above or below the molecule they belong to. The source made the active and inactive calls. No cut-off for these calls is given here.
Columns and labels:
KB = experiment: Cytotoxicity against human KB cells after 3 days by resazurin microplate assay; type: functional, cell-based; settings: 72 h
Method in brief: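 KB cells (ATCC CCL-17) harvested in log phase and diluted to 7 × 10^4 cells/mL, then added to samples diluted in 0.5% DMSO. Incubated 3 days at 37 °C, 5% CO2, then resazurin added and plates held 4 h at 37 °C. Fluorescence read at ex 530/em 590 nm. IC50 fitted from 6 two-fold serial concentrations; six replicate experiments.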

Vero = experiment: Cytotoxicity against african geen monkey Vero cells after 4 days by GFP reporter assay; type: cell-based, Chlorocebus sabaeus
Method in brief: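 Vero cells (GFP-expressing, grown with geneticin at 37 °C, 5% CO2) added to test compounds diluted in 0.5% DMSO and incubated 4 days at 37 °C, 5% CO2. Bottom-read fluorescence at ex 485/em 535 nm; day-0 background subtracted from the day-4 signal. Typical values from six replicate experiments.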

[1] = target: DNA topoisomerase 2-alpha (Homo sapiens) (UniProt P11388); experiment: Inhibition of human topoisomerase 2-alpha-mediated decatenation of kinetoplast DNA at 50 uM after 1 hr by agarose gel electrophoretic analysis
DNA topoisomerase 2-alpha (Homo sapiens), sequence (P11388 whole entry): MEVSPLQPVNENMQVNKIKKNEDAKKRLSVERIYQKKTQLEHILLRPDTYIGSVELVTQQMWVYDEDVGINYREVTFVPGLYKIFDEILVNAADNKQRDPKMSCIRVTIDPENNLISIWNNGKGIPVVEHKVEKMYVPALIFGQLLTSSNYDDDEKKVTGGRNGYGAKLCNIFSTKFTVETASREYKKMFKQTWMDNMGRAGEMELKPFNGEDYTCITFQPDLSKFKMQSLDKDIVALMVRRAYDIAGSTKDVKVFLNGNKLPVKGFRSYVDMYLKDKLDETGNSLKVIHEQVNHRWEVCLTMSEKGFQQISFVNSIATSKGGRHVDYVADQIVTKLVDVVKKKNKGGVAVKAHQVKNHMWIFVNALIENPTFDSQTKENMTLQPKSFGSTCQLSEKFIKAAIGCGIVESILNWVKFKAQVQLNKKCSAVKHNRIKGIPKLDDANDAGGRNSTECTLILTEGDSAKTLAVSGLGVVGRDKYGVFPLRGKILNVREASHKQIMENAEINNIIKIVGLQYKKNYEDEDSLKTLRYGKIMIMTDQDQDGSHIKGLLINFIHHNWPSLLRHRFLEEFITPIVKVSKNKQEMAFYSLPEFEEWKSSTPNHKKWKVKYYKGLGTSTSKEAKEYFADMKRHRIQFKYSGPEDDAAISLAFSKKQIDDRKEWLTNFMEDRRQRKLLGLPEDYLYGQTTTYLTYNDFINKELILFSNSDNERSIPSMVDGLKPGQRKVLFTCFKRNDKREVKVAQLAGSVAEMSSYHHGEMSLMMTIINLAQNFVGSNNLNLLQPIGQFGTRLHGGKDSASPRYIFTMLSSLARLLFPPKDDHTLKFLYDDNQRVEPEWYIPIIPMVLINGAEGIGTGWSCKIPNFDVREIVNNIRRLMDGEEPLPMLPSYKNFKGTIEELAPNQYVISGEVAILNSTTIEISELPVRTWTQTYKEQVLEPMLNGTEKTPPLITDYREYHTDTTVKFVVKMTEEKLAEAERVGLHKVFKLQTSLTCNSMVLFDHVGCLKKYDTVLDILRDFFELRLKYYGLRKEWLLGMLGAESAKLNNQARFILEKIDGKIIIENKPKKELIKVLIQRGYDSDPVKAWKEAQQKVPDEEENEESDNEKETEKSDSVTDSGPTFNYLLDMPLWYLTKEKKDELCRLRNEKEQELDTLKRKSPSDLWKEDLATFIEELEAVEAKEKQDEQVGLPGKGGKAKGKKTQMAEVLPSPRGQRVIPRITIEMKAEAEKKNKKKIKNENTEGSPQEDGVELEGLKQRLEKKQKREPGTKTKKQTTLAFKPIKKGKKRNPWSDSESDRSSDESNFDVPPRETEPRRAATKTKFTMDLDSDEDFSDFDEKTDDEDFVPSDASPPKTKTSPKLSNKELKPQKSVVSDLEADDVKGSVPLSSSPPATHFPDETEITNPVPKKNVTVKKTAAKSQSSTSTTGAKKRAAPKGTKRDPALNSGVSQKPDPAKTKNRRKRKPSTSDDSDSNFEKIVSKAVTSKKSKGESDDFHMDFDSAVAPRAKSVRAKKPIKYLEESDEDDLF
Method in brief: (§1)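 kDNA (60 ng) incubated with 2 units of human TopoIIα, with or without compound, for 1 h at 37 °C. Buffer: 50 mM Tris-Cl pH 8.0, 150 mM NaCl, 10 mM MgCl2, 0.5 mM dithiothreitol, 2 mM ATP. Decatenation judged by presence or absence of enzyme activity.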

[2] = target: DNA topoisomerase 2-alpha (Homo sapiens) (UniProt P11388); experiment: Inhibition of human topoisomerase 2-alpha-mediated decatenation of kinetoplast DNA at 10 to 20 uM after 1 hr by agarose gel electrophoretic analysis; method in brief: as §1
[3] = target: DNA topoisomerase 2-alpha (Homo sapiens) (UniProt P11388); experiment: Inhibition of human topoisomerase 2-alpha-mediated decatenation of kinetoplast DNA at 5 uM after 1 hr by agarose gel electrophoretic analysis; method in brief: as §1
[4] = Chlorocebus sabaeus, Vero, 96 h, read-out: IC50

SMILES: CCCCCCCCCCC(=O)OCC(C)(C)CC1=C(O)C(=O)c2ccccc2C1=O
IC50 (KB): 54.8 µM

SMILES: CCCCCC(=O)NCC(C)(C)CC1=C(O)C(=O)c2ccccc2C1=O
IC50 (KB): 40.2 µM | IC50 (Vero; [4]): 46.6 µM

SMILES: CCCCCCCCCCCC(=O)NCC(C)(C)CC1=C(O)C(=O)c2ccccc2C1=O
IC50 (KB): 12.8 µM | IC50 (Vero; [4]): 13.9 µM

inhibition [1]: Active
SMILES: CCCC(C)C(=O)NCC(C)(C)CC1=C(O)C(=O)c2ccccc2C1=O (configuration not stated)
IC50 (KB): 47.1 µM | IC50 (Vero; [4]): 48.1 µM

inhibition [1]: Active | inhibition [2]: Active | inhibition [3]: inactive
SMILES: CCCCCCCCCCCCCCCC(=O)NCC(C)(C)CC1=C(O)C(=O)c2ccccc2C1=O
IC50 (KB): 5.12 µM | IC50 (Vero; [4]): 5.6 µM

inhibition [1]: Active
SMILES: CCCCCCCCCCCCCCCC(=O)OCC(C)(C)CC1=C(O)C(=O)c2ccccc2C1=O
IC50 (KB): 27.1 µM

SMILES: CCCCCCCCC(=O)OCC(C)(C)CC1=C(O)C(=O)c2ccccc2C1=O
IC50 (KB): 38.7 µM

SMILES: CCCCCCCC(=O)OCC(C)(C)CC1=C(O)C(=O)c2ccccc2C1=O
IC50 (KB): 38.3 µM

SMILES: CCCCCCCCCC(=O)OCC(C)(C)CC1=C(O)C(=O)c2ccccc2C1=O
IC50 (KB): 55.5 µM

SMILES: CC(C)C(=O)NCC(C)(C)CC1=C(O)C(=O)c2ccccc2C1=O
IC50 (KB): 94.6 µM | IC50 (Vero; vero): Non-toxic

SMILES: CCCC(=O)OCC(C)(C)CC1=C(O)C(=O)c2ccccc2C1=O
IC50 (KB): 43 µM

SMILES: CCC(C)C(=O)NCC(C)(C)CC1=C(O)C(=O)c2ccccc2C1=O (configuration not stated)
IC50 (KB): 102 µM | IC50 (Vero; vero): Non-toxic

SMILES: CCCCCCCCCCCCCCCCCC(=O)OCC(C)(C)CC1=C(O)C(=O)c2ccccc2C1=O
IC50 (KB): 76.7 µM

SMILES: CCCCCCC(C)C(=O)OCC(C)(C)CC1=C(O)C(=O)c2ccccc2C1=O (configuration not stated)
IC50 (KB): 16.8 µM

SMILES: CCCCCCC(=O)NCC(C)(C)CC1=C(O)C(=O)c2ccccc2C1=O
IC50 (KB): 28.2 µM | IC50 (Vero; [4]): 24.8 µM

SMILES: CCCCCCCCCCCCCC(=O)OCC(C)(C)CC1=C(O)C(=O)c2ccccc2C1=O
IC50 (KB): 51.4 µM

SMILES: CCCCCCCCCCC(=O)NCC(C)(C)CC1=C(O)C(=O)c2ccccc2C1=O
IC50 (KB): 17.6 µM | IC50 (Vero; [4]): 14.9 µM

inhibition [1]: Active
SMILES: CCCC(C)C(=O)OCC(C)(C)CC1=C(O)C(=O)c2ccccc2C1=O (configuration not stated)
IC50 (KB): 1.76 µM

SMILES: CCCCCCCCCCCCCC(=O)NCC(C)(C)CC1=C(O)C(=O)c2ccccc2C1=O
IC50 (KB): 25.1 µM | IC50 (Vero; [4]): 9.81 µM

SMILES: CCCCCCC(C)C(=O)NCC(C)(C)CC1=C(O)C(=O)c2ccccc2C1=O (configuration not stated)
IC50 (KB): 23.7 µM | IC50 (Vero; [4]): 15.5 µM

SMILES: CCCCCCCC(=O)NCC(C)(C)CC1=C(O)C(=O)c2ccccc2C1=O
IC50 (KB): 24.6 µM | IC50 (Vero; [4]): 18.4 µM

SMILES: CCC(=O)OCC(C)(C)CC1=C(O)C(=O)c2ccccc2C1=O
IC50 (KB): 84.4 µM

SMILES: CCCCCCC(=O)OCC(C)(C)CC1=C(O)C(=O)c2ccccc2C1=O
IC50 (KB): 14.4 µM

SMILES: CCCCCC(=O)OCC(C)(C)CC1=C(O)C(=O)c2ccccc2C1=O
IC50 (KB): 41 µM

SMILES: CC(C)C(=O)OCC(C)(C)CC1=C(O)C(=O)c2ccccc2C1=O
IC50 (KB): 14.4 µM

SMILES: CCCCC(=O)OCC(C)(C)CC1=C(O)C(=O)c2ccccc2C1=O
IC50 (KB): 27.8 µM

SMILES: CCCCCCCCCC(=O)NCC(C)(C)CC1=C(O)C(=O)c2ccccc2C1=O
IC50 (KB): 18.5 µM | IC50 (Vero; [4]): 15 µM

SMILES: CCCCCCCCC(=O)NCC(C)(C)CC1=C(O)C(=O)c2ccccc2C1=O
IC50 (KB): 19.7 µM | IC50 (Vero; [4]): 16.7 µM

SMILES: COc1cccc2c1C(=O)c1c(O)c3c(c(O)c1C2=O)C[C@@](O)(C(=O)CO)C[C@@H]3O[C@H]1C[C@H](N)[C@H](O)[C@H](C)O1 [DOXORUBICIN]
IC50 (KB): 0.96 µM

SMILES: CCC(C)C(=O)OCC(C)(C)CC1=C(O)C(=O)c2ccccc2C1=O (configuration not stated)
IC50 (KB): 4.65 µM

SMILES: CCCCCCCCCCCC(=O)OCC(C)(C)CC1=C(O)C(=O)c2ccccc2C1=O
IC50 (KB): 35.7 µM

SMILES: CCCCCCCCCCCCCCCCCC(=O)NCC(C)(C)CC1=C(O)C(=O)c2ccccc2C1=O
IC50 (KB): 6.35 µM | IC50 (Vero; [4]): 5.76 µM

— ChEMBL document CHEMBL2311465, “Synthesis of novel naphthoquinone aliphatic amides and esters and their anticancer evaluation” (Eur J Med Chem, 2013)
